Measurements reported in PMC10330157 (Clinical cancer research : an official journal of the …, 2023).
Entries after “also recorded” stand apart in the source; their conditions may differ.

Assays:
[1] = cited from earlier work
patients with CLL/SLL = test: Absolute lymphocyte count; assay type: in vivo, human; conditions: for Mean decrease in ALC: 23 patients with CLL/SLL
Outline: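 Adults with R/R CLL/SLL took the test compound orally once daily in 28-day cycles. ALC was tracked from ramp-up D1 to C1D1 and to C2D1. A subset with baseline mean ALC > 25 × 10³/μL was evaluated separately.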

[2] = system: patients with relapsed or refractory CLL/SLL; test: Phase 1 trial: antitumor response in patients with R/R CLL/SLL; assay type: in vivo, human
Outline: (§1)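 Patients took the oral test compound once daily in 28-day cycles. Disease was assessed at baseline and then every 8 weeks from Cycle 3, using disease-specific scans, bone marrow biopsy/aspirate and hematologic and biochemical labs. MRD was checked in peripheral blood in patients reaching CR. ORR was reported with 95% CI, and missing data were not imputed.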

[3] = Clinical plasma pharmacokinetics; assay type: in vivo, human
Outline: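 Oral test compound was given once daily at doses of 20 to 1,200 mg. Plasma levels were measured by LC-MS/MS (LLOQ 5 ng/mL). Cmax, AUC0-24h and accumulation ratio came from noncompartmental analysis.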

[4] = system: patients with other hematologic malignancies (NHL, MM, myeloid malignancy, HCL, Castleman disease); test: Phase 1 trial: antitumor response in patients without CLL/SLL; assay type: in vivo, human
Outline: as §1

[5] = Phase 1 first-in-human trial: safety and tolerability; assay type: in vivo
Outline: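 In an open-label, non-randomized dose escalation, the test compound was given orally once daily for 28-day cycles at 20–1,200 mg. Cohorts started as single patients, with intrapatient escalation allowed. The primary endpoints were DLT and MTD. Patients were hospitalized during ramp-up, with oral antihyperuricemic agents and hydration ≥ 72 h before the first dose plus IV hydration. AEs were counted once per patient. The safety population was all patients receiving ≥ 1 dose, analysed descriptively.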

[6] = single oral administration, 50 mg, 1 subject
[7] = single oral administration, 100 mg, 1 subject
[8] = single oral administration, 200 mg, 2 subjects, Mean ± SD
[9] = single oral administration, 400 mg, 8 subjects, Mean ± SD
[10] = single oral administration, 600 mg, 7 subjects, Mean ± SD
[11] = single oral administration, 800 mg, 7 subjects, Mean ± SD
[12] = single oral administration, 1,000 mg, 6 subjects, Mean ± SD
[13] = single oral administration, 1,200 mg, 6 subjects, Mean ± SD
[14] = Castleman disease, evaluable n = 1
[15] = Myeloid malignancy (AML, MDS), evaluable n = 2
[16] = Non-CLL/SLL overall, evaluable n = 28

## CC1(C)CCC(CN2CCN(c3ccc(C(=O)NS(=O)(=O)c4ccc(NCC5CCOCC5)c([N+](=O)[O-])c4)c(Oc4cnc5[nH]ccc5c4)c3)CC2)=C(c2ccc(Cl)cc2)C1 [venetoclax]
[1]
  Patients with grade 3/4 neutropenia who may require G-CSF support or dose reductions: ~ 75%
  Recipients experiencing infection: 72%
[1]; real-world-evidence studies
  Grade ≥ 2 diarrhea, recipients: up to 18%
  Grade ≥ 3 neutropenia, recipients: up to 47%
  Grade ≥ 3 neutropenic fever, recipients: up to 13%
  Grade ≥ 3 thrombocytopenia, recipients: up to 36%
  TLS, recipients: up to 13.4%

## O=C(NS(=O)(=O)c1ccc(NC[C@H]2COCCO2)c([N+](=O)[O-])c1)c1ccc(N2CCN(CC3=C(c4ccc(Cl)cc4)CC4(CCC4)CC3)CC2)cc1Oc1cnc2[nH]ccc2c1 [lisaftoclax]
Patients with CLL/SLL; 5 patients with higher risk of TLS
  Median time to 50% ALC reduction: 3 (range, 2-4) days
Patients with CLL/SLL; from ramp-up D1 to C1D1
  Mean decrease in ALC: 69.4%
Patients with CLL/SLL; from ramp-up Day 1 to C2D1 (completion of first cycle)
  Mean decrease in ALC: 92.8%
[2]; 4 out of 5 evaluable patients
  ORR in patients with BTKi-intolerant disease: 80.0%
[2]; CLL/SLL, evaluable n = 22
  Best response MR: 0 (0) no. (%)
  Best response PD: 0 (0) no. (%)
  Best response PR: 14 (63.6) no. (%)
  Best response SD: 8 (36.4) no. (%)
  ORR: 14 (63.6) no. (%)
[2]; CLL/SLL, 2/3
  PR (ORR) in patients with del(17p)/TP53 mutation: 66.7%
[2]; CLL/SLL, 8/10
  PR in patients with IGHV unmutated: 80.0%
[2]; CLL/SLL, 9 of 21 patients
  Patients with ≥ 70% reductions in nodal and/or splenic size: 42.9%
[2]; after 2 cycles of treatment
  Patients achieving PR among 4 patients who relapsed to prior BTKi: 1 patient
[2]; all patients
  Complete response (CR): No patient experienced a CR
[2]; patients with R/R CLL/SLL
  Median time to response: 2 (range, 2-8) cycles
[3]; 400 mg
  Steady-state mean (CV%) AUC0-24h: 10,130 (40%) ng•h/mL
  Steady-state mean (CV%) Cmax: 981 (43%) ng/mL
[3]; multiple oral daily dosing
  Accumulation ratio: approximately 1
[3]; [6]
  AUC0-24: 0.261 µg·h/mL
  Cmax: 0.0391 µg/mL
  T1/2: 2.84 h
  Tmax: 3 h
[3]; [7]
  AUC0-24: 1.80 µg·h/mL
  Cmax: 0.229 µg/mL
  T1/2: 3.85 h
  Tmax: 6 h
[3]; [8]
  AUC0-24: 2.41 ± 0.37 µg·h/mL
  Cmax: 0.294 ± 0.004 µg/mL
  T1/2: 3.84 ± 0.16 h
[3]; single oral administration, 200 mg, 2 subjects, Median (range)
  Tmax: 4 (4~4) h
[3]; [9]
  AUC0-24: 6.85 ± 2.91 µg·h/mL
  Cmax: 0.822 ± 0.334 µg/mL
  T1/2: 4.43 ± 0.57 h
[3]; single oral administration, 400 mg, 8 subjects, Median (range)
  Tmax: 6 (4~8) h
[3]; [10]
  AUC0-24: 7.81 ± 2.84 µg·h/mL
  Cmax: 0.761 ± 0.298 µg/mL
  T1/2: 4.68 ± 1.03 h
[3]; single oral administration, 600 mg, 7 subjects, Median (range)
  Tmax: 6 (4~8) h
[3]; [11]
  AUC0-24: 7.25 ± 2.24 µg·h/mL
  Cmax: 0.982 ± 0.384 µg/mL
  T1/2: 4.34 ± 0.53 h
[3]; single oral administration, 800 mg, 7 subjects, Median (range)
  Tmax: 4 (4~6) h
[3]; [12]
  AUC0-24: 18.3 ± 13.1 µg·h/mL
  Cmax: 1.69 ± 1.22 µg/mL
  T1/2: 6.10 ± 1.52 h
[3]; single oral administration, 1,000 mg, 6 subjects, Median (range)
  Tmax: 8 (6~8) h
[3]; [13]
  AUC0-24: 12.3 ± 4.82 µg·h/mL
  Cmax: 1.20 ± 0.48 µg/mL
  T1/2: 4.86 ± 1.01 h
[3]; single oral administration, 1,200 mg, 6 subjects, Median (range)
  Tmax: 6 (3~8) h
[4]; 28 evaluable patients without CLL/SLL
  Clinical benefit, patients: 50.0%
[4]; [14]
  Best response MR: 0 (0) no. (%)
  Best response PD: 0 (0) no. (%)
  Best response PR: 0 (0) no. (%)
  Best response SD: 1 (100.0) no. (%)
  Clinical benefit rate: 1 (100.0) no. (%)
  ORR: 0 (0) no. (%)
[4]; HCL, evaluable n = 1
  Best response MR: 0 (0) no. (%)
  Best response PD: 0 (0) no. (%)
  Best response PR: 0 (0) no. (%)
  Best response SD: 1 (100.0) no. (%)
  Clinical benefit rate: 1 (100.0) no. (%)
  ORR: 0 (0) no. (%)
[4]; MM, evaluable n = 11
  Best response PD: 7 (63.6) no. (%)
  Best response SD: 2 (18.2) no. (%)
  Clinical benefit rate: 4 (36.4) no. (%)
  ORR: 1 (9.1) no. (%)
[4]; [15]
  Best response MR: 0 (0) no. (%)
  Best response PD: 2 (100.0) no. (%)
  Best response PR: 0 (0) no. (%)
  Best response SD: 0 (0) no. (%)
  Clinical benefit rate: 0 (0) no. (%)
  ORR: 0 (0) no. (%)
[4]; NHL, evaluable n = 13
  Best response PD: 5 (38.5) no. (%)
  Best response PR: 0 (0) no. (%)
  Best response SD: 7 (53.8) no. (%)
  Clinical benefit rate: 8 (61.5) no. (%)
  ORR: 0 (0) no. (%)
[4]; [16]
  Best response MR: 2 (7.1) no. (%)
  Best response PD: 14 (50.0) no. (%)
  Best response PR: 1 (3.6) no. (%)
  Best response SD: 11 (39.3) no. (%)
  Clinical benefit rate: 14 (50.0) no. (%)
  ORR: 1 (3.6) no. (%)
[5]; 23 patients with CLL/SLL
  Grade 3 or 4 treatment-emergent increased lipase, patients: 13.0%
  Grade 3 or 4 treatment-emergent neutropenia, patients: 26.1%
  Treatment-related neutropenia, patients: 26.1%
[5]; N = 52, Grade 3/4
  Anemia, treatment-emergent adverse event: 5 (9.6) no. (%)
  Constipation, treatment-emergent adverse event: 1 (1.9) no. (%)
  Diarrhea, treatment-emergent adverse event: 1 (1.9) no. (%)
  Fatigue, treatment-emergent adverse event: 1 (1.9) no. (%)
  Headache, treatment-emergent adverse event: 2 (3.8) no. (%)
  Hypokalemia, treatment-emergent adverse event: 1 (1.9) no. (%)
  Nausea, treatment-emergent adverse event: 2 (3.8) no. (%)
  Neutropenia, treatment-emergent adverse event: 11 (21.2) no. (%)
  Peripheral edema, treatment-emergent adverse event: 2 (3.8) no. (%)
  Thrombocytopenia, treatment-emergent adverse event: 7 (13.5) no. (%)
[5]; N = 52, any grade
  Anemia, treatment-emergent adverse event: 15 (28.8) no. (%)
  Arthralgia, treatment-emergent adverse event: 8 (15.4) no. (%)
  Constipation, treatment-emergent adverse event: 13 (25.0) no. (%)
  Diarrhea, treatment-emergent adverse event: 25 (48.1) no. (%)
  Fatigue, treatment-emergent adverse event: 18 (34.6) no. (%)
  Headache, treatment-emergent adverse event: 11 (21.2) no. (%)
  Hypokalemia, treatment-emergent adverse event: 9 (17.3) no. (%)
  Nausea, treatment-emergent adverse event: 16 (30.8) no. (%)
  Neutropenia, treatment-emergent adverse event: 14 (26.9) no. (%)
  Peripheral edema, treatment-emergent adverse event: 9 (17.3) no. (%)
  Thrombocytopenia, treatment-emergent adverse event: 15 (28.8) no. (%)
  Vomiting, treatment-emergent adverse event: 12 (23.1) no. (%)
[5]; daily dose ramp-up, doses up to 1,200 mg
  Tumor lysis syndrome (TLS), clinical or laboratory: no evidence of tumor lysis syndrome; also recorded: no evidence of clinical or laboratory TLS; also recorded: no patient with CLL/SLL in this study has experienced TLS; also recorded: no clinical or laboratory evidence of TLS
[5]; doses of up to 1,200 mg
  Dose-limiting toxicity (DLT): not reached; also recorded: no dose-limiting toxicities
[5]; in contrast to navitoclax
  Changes in platelet counts: did not elicit clinically significant changes in platelet counts
[5]; in vivo
  Neutropenic sequelae, such as fever and infection: not observed
[5]; oral once daily, 20 mg to 1,200 mg, 52 patients
  Maximum tolerated dose (MTD): not reached
